The values below come from ChEMBL document CHEMBL2380254, “Optimization of tocotrienols as antiproliferative and antimigratory leads” (Eur J Med Chem, 2013).

One experiment has as its system BT-549. Description: Growth inhibition of human BT549 cells assessed as cell growth at 10 uM after 48 hrs by sulforhodamine B assay. It is filed as functional. To be noted: BT-549, 48 h, read-out: Activity. The essentials:
(§1)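 NCI-60 single-dose screen at 10 µM: cells in RPMI 1640 with 5% FBS, preincubated 24 h, then exposed 48 h at 37 °C. TCA fixation (16% final for suspension cells), SRB staining, absorbance 515 nm. Percent growth relative to time-zero and untreated control plates; negative values indicate cell kill.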

A further experiment concerns UO-31. Kind of experiment: Growth inhibition of human UO31 cells assessed as cell growth at 10 uM after 48 hrs by sulforhodamine B assay. The note with it: UO-31, 48 h, read-out: Activity. In kind it is functional. The essentials:
(§2)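 Single-dose NCI-60 test at 10 µM. Cells were grown in RPMI 1640 with 5% FBS and 2 mM L-glutamine, preincubated 24 h, with T0 plates TCA-fixed. Exposure was 48 h at 37 °C, 5% CO2. Cells were fixed with cold TCA (final 10%, 4 °C, 60 min), stained with SRB and read at 515 nm. Percent growth was taken relative to T0 and untreated control; negative values denote cell kill.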

A further experiment deals with SN12C. Description: Growth inhibition of human SN12C cells assessed as cell growth at 10 uM after 48 hrs by sulforhodamine B assay. It is filed as functional. The note with it: read-out: Activity. Put shortly:
as §2

A further experiment has as its system OVCAR-8. Kind of experiment: Growth inhibition of human OVCAR8 cells assessed as cell growth at 10 uM after 48 hrs by sulforhodamine B assay. In kind it is functional. The note with it: OVCAR-8, 48 h, read-out: Activity. The essentials:
(§3)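 Single-dose NCI-60 screen: adherent cells in RPMI 1640 with 5% FBS were exposed to 10 µM for 48 h at 37 °C after a 24 h preincubation. They were fixed in situ with cold TCA (10% final), stained with 0.4% SRB in 1% acetic acid, solubilized in 10 mM Tris base, and read at 515 nm. Percent growth was taken relative to time-zero and control plates.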

A further experiment has as its system MDA-MB-435. Kind of experiment: Growth inhibition of human MDA-MB-435 cells assessed as cell growth at 10 uM after 48 hrs by sulforhodamine B assay. It is filed as functional. To be noted: MDA-MB-435, 48 h, read-out: Activity. The essentials:
as §3

The next experiment concerns M14. Kind of experiment: Growth inhibition of human M14 cells assessed as cell growth at 10 uM after 48 hrs by sulforhodamine B assay. In kind it is functional. To be noted: M14, 48 h, read-out: Activity. Put shortly: as §1
A further experiment has as its system SF-268. Kind of experiment: Growth inhibition of human SF268 cells assessed as cell growth at 10 uM after 48 hrs by sulforhodamine B assay. In kind it is functional. The note with it: SF-268, 48 h, read-out: Activity. Put shortly: as §3
A further experiment deals with SW-620. Kind of experiment: Growth inhibition of human SW620 cells assessed as cell growth at 10 uM after 48 hrs by sulforhodamine B assay. In kind it is functional. The note with it: SW-620, 48 h, read-out: Activity. The essentials:
as §2

The next experiment has as its system HT-29. Description: Growth inhibition of human HT-29 cells assessed as cell growth at 10 uM after 48 hrs by sulforhodamine B assay. It is filed as functional. To be noted: HT-29, 48 h, read-out: Activity. Put shortly: as §1
A further experiment concerns COLO 205. Kind of experiment: Growth inhibition of human COLO205 cells assessed as cell growth at 10 uM after 48 hrs by sulforhodamine B assay. It is filed as functional. To be noted: COLO 205, 48 h, read-out: Activity. Put shortly:
as §1

Another experiment deals with NCI-H23. Kind of experiment: Growth inhibition of human NCI-H23 cells assessed as cell growth at 10 uM after 48 hrs by sulforhodamine B assay. It is filed as functional. To be noted: NCI-H23, 48 h, read-out: Activity. The essentials: as §3
The test system of the next experiment is A549. Description: Growth inhibition of human A549/ATCC cells assessed as cell growth at 10 uM after 48 hrs by sulforhodamine B assay. It is filed as functional. To be noted: A549, 48 h, read-out: Activity. Put shortly: as §1
Another experiment has as its system MDA-MB-231. Description: Antiproliferative activity against human MDA-MB-231 cells by MTT assay. It is filed as functional, cell-based. Put shortly: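 Cells plated at 8 × 10^3/well (MDA-MB-231) or 10^4/well (MCF7) in 96-well plates. Compounds fed in media with 5% FBS (MDA-MB-231) or 1% FBS (MCF7). MTT read-out of viable cells.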
A further experiment concerns HOP-92. Kind of experiment: Growth inhibition of human HOP92 cells assessed as cell growth at 10 uM after 48 hrs by sulforhodamine B assay. To be noted: HOP-92, 48 h, read-out: Activity. It is filed as functional. The essentials: as §1

Regarding `CC(C)=CCC/C(C)=C/CC/C(C)=C/CC[C@]1(C)CCc2c3c(cc(C)c2O1)OCN(CCCCCCCCCCO)C3`, the growth at 10 µM with BT-549 is 102%; in the experiment on UO-31, 61.9%; in the experiment on SN12C, 92.7%; in the experiment with OVCAR-8, 74.6%; in the experiment on MDA-MB-435 it was 101%; in the experiment with M14 it was 94.9%. Further, the growth at 10 µM in the experiment with SF-268 was found to be 97.7%; in the experiment on SW-620 it was 104%; with HT-29, 48.3%; in the experiment with COLO 205 it was 79.3%; with NCI-H23, 90.8%; in the experiment on A549, 59.9%. In the experiment with MDA-MB-231, the IC50 came to 12.4 µM.

In the case of `CC(C)=CCC/C(C)=C/CC/C(C)=C/CC[C@]1(C)CCc2c3c(c(C)c(C)c2O1)OCN(CCCCCCCCCCCCO)C3`, the growth at 10 µM was found to be 127% in the experiment on BT-549; 77.7% in the experiment with UO-31; 97.4% in the experiment with SN12C; 100% in the experiment on OVCAR-8; 100% in the experiment on MDA-MB-435; 113% in the experiment with M14. Besides, the growth at 10 µM was 116% with SF-268; 109% in the experiment with SW-620; 84.4% in the experiment with HT-29; 97.5% in the experiment with COLO 205; 104% in the experiment on NCI-H23; 107% in the experiment on HOP-92. Further, the growth at 10 µM in the experiment on A549 turned out to be 86.5%. Besides, the IC50 in the experiment with MDA-MB-231 was greater than 50 µM.

Consider `COc1ccc(CCNCc2c(O)c(C)c(C)c3c2CC[C@@](C)(CC/C=C(\C)CC/C=C(\C)CCC=C(C)C)O3)cc1OC`, for which the growth at 10 µM in the experiment on BT-549 is 118%; with UO-31 it was 69.5%; in the experiment on SN12C, 74%; with OVCAR-8, 66.8%; with MDA-MB-435 it was 57.5%; in the experiment with M14, 90.4%. For the same compound, the growth at 10 µM in the experiment with SF-268 was found to be 98%; with SW-620 it was 47.2%; with HT-29, 45.8%; with COLO 205, 5.95%; in the experiment on NCI-H23, 84.9%; with HOP-92, 104%. The growth at 10 µM with A549 was 91.8%.

In the case of `CC(C)=CCC/C(C)=C/CC/C(C)=C/CC[C@]1(C)CCc2c(CNCCc3ccc(O)cc3)c(O)c(C)c(C)c2O1`, the growth at 10 µM amounted to 105% with BT-549; 70.8% in the experiment on UO-31; 95.1% in the experiment on SN12C; 84.8% with OVCAR-8; 81.3% in the experiment on MDA-MB-435; 102% in the experiment on M14. The growth at 10 µM with SF-268 was found to be 96.9%; in the experiment on SW-620, 101%; with HT-29 it was 95.5%; with COLO 205, 106%; in the experiment with NCI-H23, 91.5%; in the experiment on HOP-92 it was 94.6%. Further, the growth at 10 µM with A549 is 94.2%.

For the compound `COc1ccc(CCN2COc3c(C)c(C)c4c(c3C2)CC[C@@](C)(CC/C=C(\C)CC/C=C(\C)CCC=C(C)C)O4)cc1OC`, the growth at 10 µM is 115% with BT-549; 76.2% in the experiment with UO-31; 87.3% with SN12C; 101% in the experiment on OVCAR-8; 90.7% with MDA-MB-435; 101% with M14. The growth at 10 µM worked out at 94.8% in the experiment with SF-268; 101% in the experiment with SW-620; 91.7% with HT-29; 86.7% in the experiment on COLO 205; 102% in the experiment on NCI-H23; 106% in the experiment with HOP-92. Besides, the growth at 10 µM in the experiment on A549 is 98.9%. In the experiment on MDA-MB-231, this compound had an IC50 greater than 50 µM.

For the compound `CC(C)=CCC/C(C)=C/CC/C(C)=C/CC[C@]1(C)CCc2c3c(c(C)c(C)c2O1)OCN(CCCCCCCCCCO)C3`, the growth at 10 µM was 108% in the experiment on BT-549; 71.7% in the experiment on UO-31; 99.4% in the experiment with SN12C; 89.7% with OVCAR-8; 98.3% with MDA-MB-435; 101% in the experiment with M14. The growth at 10 µM in the experiment on SF-268 came to 94.2%; with SW-620, 105%; in the experiment on HT-29 it was 90%; in the experiment with COLO 205, 100%; in the experiment with NCI-H23, 90.9%; with HOP-92 it was 93.7%. Further, the growth at 10 µM with A549 is 74.9%. This compound yielded an IC50 in the experiment on MDA-MB-231 of 15.7 µM.

As to `CC(C)=CCC/C(C)=C/CC/C(C)=C/CC[C@]1(C)CCc2cc(O)c(C)c(C)c2O1` [GAMMA-TOCOTRIENOL], the growth at 10 µM with BT-549 was found to be 141%; in the experiment with UO-31 it was 64.1%; in the experiment with SN12C it was 96%; in the experiment with OVCAR-8, 112%; in the experiment on MDA-MB-435, 102%; with M14, 109%. For the same compound, the growth at 10 µM in the experiment with SF-268 was 108%; with SW-620, 110%; in the experiment with HT-29, 96.1%; in the experiment on COLO 205, 94.4%; in the experiment with NCI-H23, 92.8%; in the experiment with HOP-92 it was 92%. In the experiment with A549, the growth at 10 µM came out at 105%. Also, in the experiment with MDA-MB-231, the IC50 stood at 9.4 µM.

As to `CC(C)=CCC/C(C)=C/CC/C(C)=C/CC[C@]1(C)CCc2c3c(cc(C)c2O1)OCN(CCCCCCCCCCCCO)C3`, the growth at 10 µM in the experiment on BT-549 is 114%; with UO-31 it was 51.7%; in the experiment with SN12C, 71.8%; with OVCAR-8, 11.7%; with MDA-MB-435, 71.5%; with M14, 90.9%. The growth at 10 µM in the experiment on SF-268 was found to be 98.7%; in the experiment with SW-620, 95.2%; in the experiment on HT-29 it was 49.5%; in the experiment with COLO 205, 71.2%; in the experiment with NCI-H23, 77.3%; with A549 it was 47.6%. Moreover, the IC50 with MDA-MB-231 is greater than 50 µM.

`CC(C)=CCC/C(C)=C/CC/C(C)=C/CC[C@]1(C)CCc2c3c(c(C)c(C)c2O1)OCN(CCc1ccc(O)cc1)C3`: the growth at 10 µM is 113% with BT-549; 71.9% in the experiment on UO-31; 85.4% with SN12C; 42.1% in the experiment with OVCAR-8; 54.5% with MDA-MB-435; 97.6% with M14. For the same compound, the growth at 10 µM stood at 83.7% with SF-268; 48.4% with SW-620; 84.5% in the experiment on HT-29; 52.1% in the experiment with COLO 205; 88.2% with NCI-H23; 87.9% in the experiment with HOP-92. In the experiment on A549, the growth at 10 µM was 92.8%. Also, the IC50 in the experiment with MDA-MB-231 is greater than 5 µM.
